From ChEMBL document CHEMBL1154939, “Novel multiple opioid ligands based on 4-aminobenzazepinone (Aba), azepinoindole (Aia) and tetrahydroisoquinoline (Tic) scaffolds” (Bioorg Med Chem Lett, 2010)
Active and inactive are the calls of the source. No cut-off for these calls is given here. Numbered stars: 1 amine (or outer) side, 2 acyl side, 3 side chain; on linkers, the order of the positions; unused ones are H or OH. Bridge positions count the residues as written; N and C are the ends. Square brackets hold non-standard residues; d marks the D form. Peptide text beside a SMILES is read from it. I, II: the chains in the order shown. Dmt = Cc1cc(O)cc(C)c1C[C@H](N)C(=O)O; Ethylenediamine = C(CN[*:2])N[*:1]; Tic = O=C(O)[C@@H]1Cc2ccccc2CN1

Tests used:
[1] = biological target: Delta-type opioid receptor (Rattus norvegicus, UniProt P33533); experiment: Displacement of [3H]deltorphin 2 from delta opioid receptor in rat brain membranes; type: cell membranes
Delta-type opioid receptor (Rattus norvegicus, UniProt P33533), sequence (P33533 whole entry): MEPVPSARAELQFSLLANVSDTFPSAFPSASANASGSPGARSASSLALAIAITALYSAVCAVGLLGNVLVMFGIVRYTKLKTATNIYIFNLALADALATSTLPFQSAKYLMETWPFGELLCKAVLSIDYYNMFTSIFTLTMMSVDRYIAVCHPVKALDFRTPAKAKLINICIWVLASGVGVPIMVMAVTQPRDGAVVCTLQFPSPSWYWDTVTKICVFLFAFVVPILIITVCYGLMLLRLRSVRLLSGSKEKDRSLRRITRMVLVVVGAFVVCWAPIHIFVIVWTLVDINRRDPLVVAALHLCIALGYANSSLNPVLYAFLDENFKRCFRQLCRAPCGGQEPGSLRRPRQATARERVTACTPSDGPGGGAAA
How it was run: (§1)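 Equilibrium competition binding on P2 membrane preparation of rat brain; mu sites labelled with [3H]DAMGO, delta sites with [3H]deltorphin II. Five to eight graded peptide doses, duplicate wells; Ki via Cheng-Prusoff. Mean ± SEM from three to six independent assays using different synaptosomal preparations.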

Mu-type opioid receptor [2] = biological target: Mu-type opioid receptor (Cavia porcellus, UniProt P97266); experiment: Antagonist activity at mu opioid receptor in guinea pig ileum; type: functional, tissue-based
Mu-type opioid receptor (Cavia porcellus, UniProt P97266), sequence (P97266 whole entry): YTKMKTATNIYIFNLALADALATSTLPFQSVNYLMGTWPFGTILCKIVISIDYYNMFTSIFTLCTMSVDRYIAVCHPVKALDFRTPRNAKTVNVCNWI

Mu-type opioid receptor [3] = biological target: Mu-type opioid receptor (Rattus norvegicus, UniProt P33535); experiment: Displacement of [3H]DAMGO from mu opioid receptor in rat brain membranes; type: cell membranes; how it was run: as §1
Mu-type opioid receptor (Rattus norvegicus, UniProt P33535), sequence (P33535 whole entry): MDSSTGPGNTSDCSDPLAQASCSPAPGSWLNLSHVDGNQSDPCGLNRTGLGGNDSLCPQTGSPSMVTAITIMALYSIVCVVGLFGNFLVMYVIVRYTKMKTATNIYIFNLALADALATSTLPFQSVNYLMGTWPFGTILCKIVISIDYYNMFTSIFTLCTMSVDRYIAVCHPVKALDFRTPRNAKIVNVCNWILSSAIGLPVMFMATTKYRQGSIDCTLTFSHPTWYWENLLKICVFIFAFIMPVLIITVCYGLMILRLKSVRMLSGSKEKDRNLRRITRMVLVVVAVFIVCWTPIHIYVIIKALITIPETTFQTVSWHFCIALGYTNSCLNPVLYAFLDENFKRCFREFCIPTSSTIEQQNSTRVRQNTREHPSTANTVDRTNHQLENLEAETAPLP

[4] = biological target: Delta-type opioid receptor (Mus musculus, UniProt P32300); experiment: Antagonist activity at delta opioid receptor in mouse vas deferens; type: functional, tissue-based
Delta-type opioid receptor (Mus musculus, UniProt P32300), sequence (P32300 whole entry): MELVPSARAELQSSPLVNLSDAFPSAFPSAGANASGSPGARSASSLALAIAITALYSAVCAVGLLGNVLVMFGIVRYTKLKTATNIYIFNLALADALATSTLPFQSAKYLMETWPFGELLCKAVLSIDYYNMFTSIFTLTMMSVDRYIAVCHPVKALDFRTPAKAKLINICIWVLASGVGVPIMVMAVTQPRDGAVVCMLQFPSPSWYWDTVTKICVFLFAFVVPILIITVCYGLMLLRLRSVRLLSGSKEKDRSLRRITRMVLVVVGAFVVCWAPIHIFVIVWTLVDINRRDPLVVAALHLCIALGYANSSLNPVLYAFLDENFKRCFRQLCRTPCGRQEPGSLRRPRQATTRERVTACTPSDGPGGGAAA

[5] = biological target: Mu-type opioid receptor (Homo sapiens) (UniProt P35372); experiment: Antagonist activity at mu opioid receptor in human SK-N-SH cells assessed as inhibition of loperamide-stimulated [35S]-GTPgammaS binding after 60 mins by liquid scintillation counting; type: functional, cell-based
Mu-type opioid receptor (Homo sapiens), sequence (P35372 whole entry): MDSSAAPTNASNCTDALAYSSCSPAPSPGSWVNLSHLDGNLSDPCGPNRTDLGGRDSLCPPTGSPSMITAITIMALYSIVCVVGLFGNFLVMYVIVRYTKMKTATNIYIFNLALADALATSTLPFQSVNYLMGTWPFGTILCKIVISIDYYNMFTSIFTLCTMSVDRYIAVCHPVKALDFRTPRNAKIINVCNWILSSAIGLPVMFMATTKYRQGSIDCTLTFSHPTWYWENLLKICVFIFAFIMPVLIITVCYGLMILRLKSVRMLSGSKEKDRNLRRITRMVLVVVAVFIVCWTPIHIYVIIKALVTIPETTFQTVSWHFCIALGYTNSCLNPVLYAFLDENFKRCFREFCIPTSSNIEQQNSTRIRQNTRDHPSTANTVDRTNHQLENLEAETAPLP
How it was run: (§2)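 [35S]GTPγS binding in cell membranes: delta antagonism measured against deltorphin C-stimulated binding in NG108-15 membranes, mu antagonism against loperamide-stimulated binding in SK-N-SH membranes; antagonism expressed as pA2 from rightward shift of agonist dose-response curves.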

[6] = biological target: Delta-type opioid receptor (Rattus norvegicus) (UniProt P33533); experiment: Antagonist activity at delta opioid receptor in rat NG108-15 cells assessed as inhibition of deltorphin C-stimulated [35S]-GTPgammaS binding after 60 mins by scintillation counting; type: functional, cell-based; how it was run: as §2
Delta-type opioid receptor (Rattus norvegicus), sequence (P33533 whole entry): as the sequence (P33533 whole entry) above

Rattus norvegicus [7] = species: Rattus norvegicus; experiment: Selectivity ratio of Ki for rat mu opioid receptor to Ki for rat delta opioid receptor
Rattus norvegicus [8] = species: Rattus norvegicus; experiment: Selectivity ratio of Ki for rat delta opioid receptor to Ki for rat mu opioid receptor

Structure (SMILES) | Ki [1] [nM] | IC50 (Mu-type opioid receptor [2]) [nM] | Ki (Mu-type opioid receptor [3]) [nM] | IC50 [4] [nM] | pA2 [5] | pA2 [6] | Ratio Ki (Rattus norvegicus [7]) | Ratio Ki (Rattus norvegicus [8])
Cc1cc(O)cc(C)c1C[C@H](N)C(=O)N[C@H]1Cc2ccccc2CN(CC(=O)NCCN(CCNC(=O)CN2Cc3ccccc3C[C@H](NC(=O)[C@@H](N)Cc3c(C)cc(O)cc3C)C2=O)CCNC(=O)CN2Cc3ccccc3C[C@H](NC(=O)[C@@H](N)Cc3c(C)cc(O)cc3C)C2=O)C1=O | 196 | > 10000 | 8.06 | > 10000 |  |  |  | 
Cc1cc(O)cc(C)c1C[C@H](N)C(=O)N1Cc2ccccc2C[C@H]1C(=O)NCC/C=C/CCNC(=O)[C@@H]1Cc2ccccc2CN1C(=O)[C@@H](N)Cc1c(C)cc(O)cc1C |  |  | 1.5 |  |  |  |  | 
Cc1cc(O)cc(C)c1C[C@H](N)C(=O)N[C@H]1Cc2ccccc2CN(CC(=O)NCCNC(=O)CN2Cc3ccccc3C[C@H](NC(=O)[C@@H](N)Cc3c(C)cc(O)cc3C)C2=O)C1=O | 154 | > 10000 | 16.1 |  |  |  |  | 
Cc1cc(O)cc(C)c1C[C@@H](C(=O)N[C@H]1Cc2c([nH]c3ccccc23)CN(CC(=O)NCCNC(=O)CN2Cc3[nH]c4ccccc4c3C[C@H](NC(=O)[C@H](Cc3c(C)cc(O)cc3C)N(C)C)C2=O)C1=O)N(C)C | 101 |  | 344 |  | inactive | inactive | 3.4 | 
Cc1cc(O)cc(C)c1C[C@H](N)C(=O)N[C@@H]1Cc2c([nH]c3ccccc23)CN(CC(=O)NCc2ccc(CNC(=O)CN3Cc4[nH]c5ccccc5c4C[C@@H](NC(=O)[C@@H](N)Cc4c(C)cc(O)cc4C)C3=O)cc2)C1=O | 361 |  | 177 |  | inactive | inactive |  | 2
Cc1cc(O)cc(C)c1C[C@H](N)C(=O)N1Cc2ccccc2C[C@H]1C(=O)O (H-[Dmt]-[Tic]-OH) |  |  | 3.32 |  |  |  |  | 
Cc1cc(O)cc(C)c1C[C@H](N)C(=O)N1Cc2ccccc2C[C@H]1C(=O)NCCNC(=O)[C@@H]1Cc2ccccc2CN1C(=O)[C@@H](N)Cc1c(C)cc(O)cc1C (I: H-[Dmt]-[Tic] / II: H-[Dmt]-[Tic]; linker I:C-II:C via Ethylenediamine) | 0.96 | > 10000 | 10.2 | > 10000 |  |  |  | 
Cc1cc(O)cc(C)c1C[C@H](N)C(=O)N1Cc2ccccc2C[C@H]1C(=O)NCCN(CCNC(=O)[C@@H]1Cc2ccccc2CN1C(=O)[C@@H](N)Cc1c(C)cc(O)cc1C)CCNC(=O)[C@@H]1Cc2ccccc2CN1C(=O)[C@@H](N)Cc1c(C)cc(O)cc1C | 3.75 | > 10000 | 7.78 | > 10000 |  |  |  | 
Cc1cc(O)cc(C)c1C[C@H](N)C(=O)N[C@@H]1Cc2c([nH]c3ccccc23)CN(CC(=O)NCCNC(=O)CN2Cc3[nH]c4ccccc4c3C[C@@H](NC(=O)[C@@H](N)Cc3c(C)cc(O)cc3C)C2=O)C1=O | 211 |  | 139 |  | inactive | inactive |  | 1.5
